Results of several laboratories.
Compare with care: the assays were run in different laboratories.
Cell line: COLO 205
Read-out: cell growth or viability

| Structure (SMILES) | test | setting | measurement | value |
| --- | --- | --- | --- | --- |
| COc1cc2ccc(=O)oc2cc1OC | MTT | 24 h | IC50 | > 100000 nM |
| CC(C)[C@H](N)c1nc2cc(-c3ccncc3F)sc2c(=O)[nH]1 | MTT |  | IC50 | 24.8 nM |
| COc1cc(Nc2nccc(-c3cnn4nc(OC)ccc34)n2)cc(C(F)(F)F)c1 | ATP luminescence |  | IC50 | 510 nM |
| Cc1cc(-c2cc3nc([C@@H](N)C(C)C)[nH]c(=O)c3s2)ccn1 | MTT |  | IC50 | 1410 nM |
| CC(C)C[C@H](NC(=O)[C@H](Cc1ccccc1)NC(=O)c1cnccn1)B(O)O | ATP luminescence |  | IC50 | 22 nM |
| CC(C)[C@H](N)c1nc2cc(-c3ccnc(F)c3)sc2c(=O)[nH]1 | MTT |  | IC50 | 89.3 nM |
| COc1ccc(C(=O)/C=C/c2cccc(Cl)c2)cc1S(N)(=O)=O | SRB | 10 µM | inhibition | 165% |
| COc1cccc(Oc2ccccc2NC(=O)CNC(=O)c2cccc3ccccc23)c1 | SRB | 48 h | GI50 | 282 nM |
| COc1ccc(C(=O)/C=C/c2ccccc2Br)cc1S(N)(=O)=O | SRB | 48 h | GI50 | 2200 nM |
| COc1c2ccoc2c(OCC=C(C)C)c2oc(=O)ccc12 | MTT | 24 h | IC50 | > 100000 nM |
